Data as given in ChEMBL document CHEMBL5107950, “Structure-based design of haloperidol analogues as inhibitors of acetyltransferase Eis from Mycobacterium tuberculosis to overcome kanamycin resistance” (RSC Med Chem, 2021).
In brackets after ≈: the same amount, converted by molar mass. Activity calls are given as the source filed them. The calls are words filed in the database; no cut-off is given here.

Key:
[1] = system: Mycobacterium tuberculosis; assay: Potentiation of kanamycin-induced antibacterial activity against Mycobacterium tuberculosis K204 assessed as kanamycin MIC incubated for 1 day followed by kanamycin addition for 6 days and by Alamar blue assay; format: functional; conditions: K204, 168 h, time 7 day
How it was run: (§1)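 Mtb in 7H9 + 10% ADC, 0.05% Tween 80, 0.4% glycerol at 37 °C. Inoculum adjusted to OD600 0.2, diluted 1:25. Cells preincubated 24 h at 37 °C with compound (100 µL of 200 µM solution). KAN then added: H37Rv at 2.5 and 1.25 µg/mL; K204 at 10, 5, 2.5, 1.25 µg/mL. Incubated 6 days, AlamarBlue added, colour read at 24 and 48 h. MIC = lowest KAN with no colour change. At least twice in duplicate.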

J774.A1 = assay: Cytotoxicity against mouse J774.A1 cells assessed as reduction in cell viability at 100 uM incubated for 24 hrs by resazurin assay; format: toxicity, cell-based; conditions: j774.a1, 24 h
How it was run: (§2)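 Resazurin viability assay in DMEM + 10% FBS, 1% penicillin/streptomycin, 37 °C, 5% CO₂. Seeding: HEK-293 and J774A.1 at 1×10^4 cells/mL, A549 at 5×10^3 cells/mL. After 24 h, compounds added (0.78-200 μM, 0.5% DMSO final). Resazurin added 24 h later, read after 6 h. 1% Triton X as positive control. Quadruplicate.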

[2] = system: Mycobacterium intracellulare; assay: Antibacterial activity against Mycobacterium intracellulare ATCC 13950 assessed as inhibition of bacterial growth incubated upto 3 weeks hrs by resazurin dye based double-dilution method; format: functional; conditions: ATCC 13950, 504 h
How it was run: (§3)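 Double-dilution broth MIC. Media: M. smegmatis, Mueller-Hinton; M. abscessus, 7H9 + 0.05% Tween80 + 0.4% glycerol; mc²6230, 7H9 + 0.05% tyloxapol, 0.5% glycerol, 10% OADC, 0.2% casamino acids, 24 µg/mL pantothenate; other mycobacteria, 7H9 + 0.05% Tween80, 0.4% glycerol, 10% ADC. Inoculum from agar set to 0.5 McFarland, then diluted 1:100.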

[3] = system: Mycobacteroides abscessus; assay: Antibacterial activity against Mycobacterium abscessus ATCC 19977 assessed as inhibition of bacterial growth incubated upto 3 weeks hrs by resazurin dye based double-dilution method; format: functional; conditions: ATCC 19977, 504 h; how it was run: as §3
Mycobacterium avium [4] = assay: Antibacterial activity against Mycobacterium avium ATCC 25921 assessed as inhibition of bacterial growth incubated upto 3 weeks hrs by resazurin dye based double-dilution method; format: functional; conditions: ATCC 25921, 504 h; how it was run: as §3
[5] = system: Mycobacterium tuberculosis; assay: Antibacterial activity against Mycobacterium tuberculosis H37Ra ATCC NRS22 assessed as inhibition of bacterial growth incubated upto 3 weeks hrs by resazurin dye based double-dilution method; format: functional; conditions: H37Ra ATCC NRS22, 504 h; how it was run: as §3
[6] = system: Mycobacterium tuberculosis; assay: Potentiation of kanamycin-induced antibacterial activity against Mycobacterium tuberculosis H37Rv assessed as kanamycin MIC incubated for 1 day followed by kanamycin addition for 6 days and by Alamar blue assay; format: functional; conditions: 168 h, time 7 day; how it was run: as §1
[7] = system: Mycolicibacterium smegmatis; assay: Antibacterial activity against Mycobacterium smegmatis mc2 155 assessed as inhibition of bacterial growth incubated upto 3 weeks hrs by resazurin dye based double-dilution method; format: functional; conditions: mc2 155, 504 h; how it was run: as §3
N-acetyltransferase Eis [8] = biological target: T1, N-acetyltransferase Eis (Mycobacterium tuberculosis (strain ATCC 25618 / H37Rv), UniProt P9WFK7); assay: Inhibition of Mycobacterium tuberculosis Eis assessed as Eis-mediated kanamycin acetylation preincubated for 10 mins followed by substrate addition and measured for 2 to 5 mins using acetyl-CoA as substrate in presence of kanamycin by UV-Vis spectroscopy analysis
T1 sequence (P9WFK7 whole entry): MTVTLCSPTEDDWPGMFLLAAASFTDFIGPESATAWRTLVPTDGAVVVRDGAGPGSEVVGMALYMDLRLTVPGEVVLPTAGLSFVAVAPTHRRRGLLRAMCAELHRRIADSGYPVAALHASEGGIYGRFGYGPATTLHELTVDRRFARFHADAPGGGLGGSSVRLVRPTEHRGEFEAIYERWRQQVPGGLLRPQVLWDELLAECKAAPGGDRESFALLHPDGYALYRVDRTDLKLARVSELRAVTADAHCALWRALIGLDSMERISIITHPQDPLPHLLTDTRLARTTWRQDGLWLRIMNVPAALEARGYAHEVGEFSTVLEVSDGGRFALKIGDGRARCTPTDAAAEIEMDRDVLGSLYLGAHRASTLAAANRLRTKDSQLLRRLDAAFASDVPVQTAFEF
How it was run: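 Recombinant Eis (1 µM) mixed with KAN (400 µM) in 50 mM Tris-HCl pH 8.0 and preincubated 10 min with 5-fold serially diluted inhibitor (10% DMSO in buffer). Reaction started with AcCoA and DTNB (2 mM each, as added). Absorbance read every 30 s for 20 min. Initial rates (first 2-5 min) fitted to Hill plot for IC50. At least triplicate.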

HEK293 = assay: Cytotoxicity against human HEK293 cells assessed as reduction in cell viability at 200 uM incubated for 24 hrs by resazurin assay; format: toxicity, cell-based; conditions: hek293, 24 h; how it was run: as §2
A549 = assay: Cytotoxicity against human A549 cells assessed as reduction in cell viability at 100 to 200 uM incubated for 24 hrs by resazurin assay; format: toxicity, cell-based; conditions: a549, 24 h, dose 100-200 µM; how it was run: as §2
N-acetyltransferase Eis [9] = biological target: T1, N-acetyltransferase Eis; assay: Competitive inhibition of Mycobacterium tuberculosis Eis assessed as reduction in Eis-mediated kanamycin acetylation preincubated for 10 mins followed by substrate addition and measured for 2 to 5 mins using acetyl-CoA as substrate in presence of kanamycin by Lineweaver-Burk plot analysis
How it was run: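 Same DTNB-coupled Eis acetylation assay used for IC50, run as Michaelis-Menten kinetics with inhibitor at 0-1 μM. Vmax and Km from these fits used to determine mode of inhibition. Quadruplicate.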

[10] = system: Mycolicibacterium smegmatis; assay: Synergistic antibacterial activity against Mycobacterium smegmatis mc2 155 assessed as fold reduction in MIC value at 8 ug/ml in presence of spectinomycin by checkerboard assay; format: functional; conditions: dose 8 µg/ml
[11] = system: Mycolicibacterium smegmatis; assay: Synergistic antibacterial activity against Mycobacterium smegmatis mc2 155 assessed as fold reduction in MIC value at 8 ug/ml in presence of clarithromycin by checkerboard assay; format: functional; conditions: dose 8 µg/ml
[12] = system: Mycobacteroides abscessus; assay: Synergistic antibacterial activity against Mycobacterium abscessus ATCC 19977 in presence of clarithromycin by checkerboard assay; format: functional, organism-based
How it was run: (§4)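 Checkerboard in 96-well plates. Antibiotic two-fold serially diluted along columns, haloperidol derivative two-fold along rows. Bacteria prepared as for the MIC determination. MICs alone and in combination used to calculate FICI. At least duplicate independent trials.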

[13] = system: Mycobacterium intracellulare; assay: Antibacterial activity against Mycobacterium intracellulare ATCC 13950 in presence of clofazimine by checkerboard assay; format: functional, organism-based; how it was run: as §4
Mycobacterium avium [14] = assay: Antibacterial activity against Mycobacterium avium ATCC 25921 in presence of spectinomycin by checkerboard assay; format: functional, organism-based; how it was run: as §4
[15] = system: Mycobacteroides abscessus; assay: Synergistic antibacterial activity against Mycobacterium abscessus ATCC 19977 in presence of clofazimine by checkerboard assay; format: functional, organism-based; how it was run: as §4
Mycobacterium avium [16] = assay: Antibacterial activity against Mycobacterium avium ATCC 25921 in presence of clarithromycin by checkerboard assay; format: functional, organism-based; how it was run: as §4
Mycobacterium avium [17] = assay: Antibacterial activity against Mycobacterium avium ATCC 25921 in presence of clofazimine by checkerboard assay; format: functional, organism-based; how it was run: as §4
[18] = system: Mycobacterium tuberculosis; assay: Synergistic antibacterial activity against Mycobacterium tuberculosis H37Ra ATCC NRS22 in presence of spectinomycin by checkerboard assay; format: functional, organism-based; how it was run: as §4
[19] = system: Mycobacterium intracellulare; assay: Antibacterial activity against Mycobacterium intracellulare ATCC 13950 in presence of spectinomycin by checkerboard assay; format: functional, organism-based; how it was run: as §4
[20] = system: Mycolicibacterium smegmatis; assay: Synergistic antibacterial activity against Mycobacterium smegmatis mc2 155 assessed as fold reduction in MIC value at 8 ug/ml in presence of clofazimine by checkerboard assay; format: functional, organism-based; conditions: dose 8.0 µg/ml
[21] = system: Mycobacterium intracellulare; assay: Antibacterial activity against Mycobacterium intracellulare ATCC 13950 in presence of clarithromycin by checkerboard assay; format: functional, organism-based; how it was run: as §4
[22] = system: Mycobacteroides abscessus; assay: Synergistic antibacterial activity against Mycobacterium abscessus ATCC 19977 assessed as reduction in bacterial growth presence of spectinomycin by checkerboard assay; format: functional, organism-based; how it was run: as §4

O=C(CCCN1CCC(O)(c2ccc(Cl)cc2)CC1)c1ccc(Br)cc1
MIC [1]: > 10 µg/mL
Activity (J774.A1): 100%
MIC [2]: > 62.5 µM
MIC [3]: > 62.5 µM
MIC (Mycobacterium avium [4]): > 62.5 µM
MIC [5]: 31.3 µM (≈ 13.7 µg/mL)
MIC [6]: ≤ 1.25 µg/mL
MIC [7]: > 62.5 µM
IC50 (N-acetyltransferase Eis [8]): > 200000 nM
Activity (HEK293): Non-Toxic
Activity (A549): 70%

O=C(CCCN1CCC(O)(c2ccc(Br)cc2)CC1)c1ccc(F)cc1 [BROMPERIDOL]
MIC [1]: 5 µg/mL
Ki (N-acetyltransferase Eis [9]): 240 nM
fold change (FC) [10]: 16
fold change (FC) [11]: 4
MIC [2]: 62.5 µM (≈ 26.3 µg/mL)
MIC [3]: > 62.5 µM
MIC (Mycobacterium avium [4]): 62.5 µM (≈ 26.3 µg/mL)
MIC [5]: > 62.5 µM
MIC [6]: ≤ 1.25 µg/mL
MIC [7]: > 62.5 µM
IC50 (N-acetyltransferase Eis [8]): 520 nM

O=C(CCCN1CCC(O)(c2ccc(F)cc2)CC1)c1ccc(Cl)cc1
Activity [12]: Active
Activity [13]: Active
Activity (Mycobacterium avium [14]): Active
MIC [1]: 10 µg/mL
Activity [15]: Active
Activity (Mycobacterium avium [16]): Active
fold change (FC) [10]: 16
fold change (FC) [11]: 4
Activity (Mycobacterium avium [17]): Active
MIC [2]: > 62.5 µM
Activity [18]: Active
MIC [3]: > 62.5 µM
Activity [19]: Active
MIC (Mycobacterium avium [4]): > 62.5 µM
MIC [5]: > 62.5 µM
MIC [6]: ≤ 1.25 µg/mL
MIC [7]: > 62.5 µM
IC50 (N-acetyltransferase Eis [8]): 2600 nM
Activity [20]: Active
Activity [21]: Active
Activity [22]: Active

O=C(CCCN1CCC(O)(c2ccc(F)cc2)CC1)c1ccc(F)cc1
MIC [1]: 5 µg/mL
Ki (N-acetyltransferase Eis [9]): 910 nM
fold change (FC) [10]: 16
fold change (FC) [11]: 4
MIC [2]: > 62.5 µM
MIC [3]: > 62.5 µM
MIC (Mycobacterium avium [4]): > 62.5 µM
MIC [5]: > 62.5 µM
MIC [6]: ≤ 1.25 µg/mL
MIC [7]: > 62.5 µM
IC50 (N-acetyltransferase Eis [8]): 760 nM
